Assay outcomes: PubChem BioAssay, Sanford-Burnham Center for Chemical Genomics
Apaf-1 act = activators of human Apaf-1 apoptosome, primary screen, biochemical, DEVD-Rh110 fluorescence, uHTS; Apaf-1 apoptosome caspase-3 activation; stronger effect = lower value; Apoptotic protease-activating factor 1 (Homo sapiens), O14727; 0.31% of 330,000 active; activity change, negative = activation, % at 20 µM;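 active = activity change at or below -40% at 20 µM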
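System: Reconstituted apoptosome of Apaf-1, cytochrome c, caspase-9, procaspase-3 | Reagent: dATP, cytochrome c, and (Z-DEVD)2-Rh110 caspase-3 substrate | Times: 30 min compound preincubation and 50 min reaction, both room temperature | Detection: Caspase-3-released Rh110 fluorescence, 540 nm emission, 480 nm excitation | Measure: Caspase-3 activity via Apaf-1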
Rh110 interf act = Rh110 fluorescence interference by putative Apaf-1 activators, confirmation, artefact control for Apaf-1 activator project, biochemical, 20 µM. shares compounds with Apaf-1 act. quenched caspase reaction, Ex480/Em540. fluorescence interference (activity change), % at 20 µM, hits read low. 980 tested, under 10 active. AID 504616, 2011;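 active = mean activity change at or below -40% when tested at 20 µM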
Apaf-1 act conf = Apaf-1 activators, single-dose retest, confirmation, biochemical, fluorescence, DEVD-Rh110, 20 µM; shares compounds with Apaf-1 act; reconstituted apoptosome caspase-3 activity; stronger effect = lower value; activity change, negative = activation, % at 20 µM; AID 504617, 2011; 5% of 980 active;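 active = mean activity change at or below -40%, meaning activation of 40% or more, at 20 µM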
The depositor's hits bear a star; / = no result shown. Only a sample is shown.

SMILES	Apaf-1 act	Rh110 interf act	Apaf-1 act conf
O=C1C=C(Nc2ccc(F)cc2)c2ccccc2C1=O	87.1	/	/
Cc1ccc(NC(=O)C2CCN(C(=O)[C@@H]3Cc4ccccc4CN3)CC2)c(C)c1	-72.0*	-3.7	9.2
CNC[C@H]1Oc2ccc(NC(=O)Nc3ccc(OC)cc3)cc2C(=O)N([C@@H](C)CO)C[C@H]1C	44.7	/	/
O=C1CC(c2ccccc2)n2ncnc2N1 (stereo not given)	-347.5*	3.5	11.1
O=C(N/N=C1\C/C(=N\NC(=O)c2ccncc2)c2ccccc21)c1ccncc1	93.4	/	/
CN(Cc1ccc(Cl)c(Cl)c1)C(=O)c1cccc(S(=O)(=O)N2CCN(Cc3ccccc3)CC2)c1	71.8	/	/
Cc1ccccc1OCCNc1cc(N2CC(C)NC(C)C2)ccc1[N+](=O)[O-] (stereo not given)	56.5	/	/
COc1ccc(C(=O)NCCc2nnc3ccc(SCC(=O)NCCc4ccc(OC)c(OC)c4)nn23)cc1	-410.3*	-4.4	8.8
CC(C)c1ccc(/C=N/NC(=O)c2ccccc2Cl)cc1	-193.9*	1.2	18.1
Cc1ccc(S(=O)(=O)/N=C2\C(=O)c3ccccc3C([O-])=C2n2cc[n+](CCC(C)C)c2)cc1	57.1	/	/
COc1ccc(OC)c(C2CC(=O)N3CN(c4cccc(Cl)c4)CSC3=C2C#N)c1 (stereo not given)	80.5	/	/
COc1ccc(CN2CCC(C(=O)Nc3ccc(Oc4cccnc4)cc3)CC2)cc1	58.4	/	/
CCN1CCc2c(sc(NC(=O)c3ccc(C(=O)c4ccccc4)cc3)c2C(N)=O)C1	43.6	/	/
COCCNC(=O)c1c(N)n(-c2ccccc2)c2nc3ccccc3nc12	81.3	/	/
COc1ccc(C2CC(c3ccc(OC)cc3)n3nc(NC(=O)c4ccco4)nc3N2)cc1 (stereo not given)	-329.7*	-8.5	15.3
CCCNc1c(F)c(F)c2c(C)c3ccccc3nc2c1F	50.5	/	/
N#CC1=C2SCN(Cc3ccccc3)CN2C(=O)CC1c1cccs1 (stereo not given)	78.5	/	/
Clc1cccc(Cl)c1CNC1CCCC1	-48.3*	-2.2	2.1
COCc1cc(=O)oc2cc(NC(=O)c3ccc(C(C)(C)C)cc3)ccc12	-63.7*	0.1	7.1
CCC1CCc2sc(C(=O)NCC(c3ccc(OC)cc3)N3CCCC3)cc2C1 (stereo not given)	45.8	/	/
Cc1ccc(NC(=O)C2CCCN2C(=O)NC2CCCCC2)cc1C (stereo not given)	-120.5*	13.0	9.5
O=C(/C=C/c1ccc(-c2ccccc2[N+](=O)[O-])o1)c1ccco1	42.8	/	/
CN(C)CCCN(C(=O)c1ccc(S(=O)(=O)N2CCCC2)cc1)c1nc2ccc(Br)cc2s1	53.3	/	/
COc1ccc(-c2sc3cc4c(cc3c2C#CC2(N)CCCCC2)OCO4)cc1	72.0	/	/
NC(N)=N/N=C/c1ccc(OCc2ccccc2)c(OCc2ccccc2)c1	60.7	/	/
SMILES	Apaf-1 act	Rh110 interf act	Apaf-1 act conf
COc1ccc(-c2csc(-c3ccc(O)cc3)n2)cc1	-115.7*	8.4	4.5
COc1ccc(CNC[C@@H](CCCCN(C)Cc2ccc(OC)cc2)N2C[C@H](c3ccccc3)N(CCc3ccc(Cl)c(Cl)c3)C(=O)C2=O)cc1	49.3	/	/
COc1ccc(N2CCN(C(=O)c3ccc(COc4ccc5c(C)cc(=O)oc5c4)cc3)CC2)cc1	57.7	/	/
O=C(CCc1ccccc1)Nc1ccc(NC(=O)c2ccco2)cc1	-192.7*	-10.4	14.5
Nc1ccnc(C(F)(F)F)c1C(=O)c1ccccc1	-43.3*	6.8	-0.5
CCOC(=O)c1ccc(N2CSC3=C(C#N)C(c4cccs4)CC(=O)N3C2)cc1 (stereo not given)	54.7	/	/
CC(OC(=O)c1ccc(-n2cnnn2)cc1)C(=O)Nc1ccccc1F (stereo not given)	-229.0*	10.7	12.9
CCOc1ccc(-c2nc(CSc3nnc(N)s3)cs2)cc1	-523.1*	5.4	11.3
O=C1/C(=C/c2ccccn2)SC(=S)N1c1ccc(O)cc1	-47.2*	-1.2	-10.2
NC(N)=NC(N)=Nc1cccc2ccccc12	82.5	/	/
CCOC(=O)C(NC(=O)c1ccccc1Cl)(Nc1ccc(C(F)(F)F)cc1)C(F)(F)F (stereo not given)	-406.2*	5.5	8.9
CN(CC(=O)Nc1ccc2c(c1)OCCO2)S(=O)(=O)c1cccc2cccnc12	-114.9*	12.9	13.1
C#CCOCCOCCOCCNc1nc(N2CCN(C(=O)Cn3cc(CCCCN)nn3)CC2)nc(N2CCN(C(=O)[C@H](CCCCN)n3cc(CCCC)nn3)CC2)n1	41.4	/	/
O=C(CC1Nc2cccc3cccc(c23)NC1=O)Nc1ccc(F)cc1 (stereo not given)	95.6	/	/
Cc1ccc(S(=O)(=O)N2CCN(c3nc(CN4CCCC4)nc4sc(C)c(C)c34)CC2)cc1	47.8	/	/
COC(=O)c1ccc(NC(=S)N2CCN(Cc3ccc(Cl)cc3)CC2)cc1	-350.3*	6.9	10.1
O=C(NCCc1ccccc1)c1ccc2nc(-c3ccco3)c(-c3ccco3)nc2c1	45.8	/	/
CCN(Cc1ccncc1)C(=O)c1ccc(Br)o1	-613.1*	-0.6	8.1
Cc1cc2cc(C(c3nnnn3Cc3ccco3)N3CCc4ccccc4C3)c(=O)[nH]c2cc1C (stereo not given)	40.9	/	/
CC(=O)Nc1c(I)c(NC(C)=O)c(I)c(C(=O)O)c1I	10.6	/	/
Cc1cccc(C)c1NC(=O)c1sc(Cl)nc1C	-201.0*	9.8	10.7
O=C(Nc1cccc(C(F)(F)F)c1)c1ccc2nc(-c3ccco3)c(-c3ccco3)nc2c1	65.8	/	/
O=C(CC1Nc2cccc3cccc(c23)NC1=O)Nc1ccccc1 (stereo not given)	96.1	/	/
O=C(CSc1ccc(-c2ccc3c(c2)OCO3)nn1)Nc1nccs1	-45.3*	8.6	11.5
CC[C@H](C)Cc1cn([C@@H](CCCCN)C(=O)NCCCCCCCCCCC(=O)N2CCNCC2)nn1	45.6	/	/
SMILES	Apaf-1 act	Rh110 interf act	Apaf-1 act conf
CCCC[n+]1ccn(C2=C([O-])c3ccccc3C(=O)/C2=N\S(=O)(=O)c2ccc(Cl)cc2)c1	51.8	/	/
COc1ccc(NC(=O)CN2CCC(C)CC2)cc1	-51.9*	-0.6	3.2
O=C(Nc1nnc(S(=O)(=O)N2CCOCC2)s1)c1ccccc1Br	-95.4*	3.6	11.9
C=CCn1c(NC(=O)c2ccc(Br)o2)c(S(=O)(=O)c2ccccc2)c2nc3ccccc3nc21	62.8	/	/
O=C(COC(=O)c1cc(S(=O)(=O)N2CCc3ccccc3C2)ccc1Cl)NCc1ccco1	42.6	/	/
CN1CCN(c2ccc(NC(=O)c3ccc(-c4ccc(Cl)cc4)o3)cc2)CC1	64.9	/	/
CC(=O)O[C@]1(C(C)=O)CC[C@H]2[C@@H]3C[C@H](C)C4=CC(=O)CC[C@]4(C)[C@H]3CC[C@@]21C	17.8	/	/
Cc1ccc(C)n1-c1nnc(N2CCC(C(=O)NCCCN3CC(C)CC(C)C3)CC2)s1 (stereo not given)	-402.0*	5.5	13.9
Cc1ccc(-n2nc3ccc(N)cc3n2)c(C)c1	68.1	/	/
Cc1oc2cc(OCC(=O)O)ccc2c(=O)c1Oc1ccccc1	-99.8*	4.4	11.7
O=C(c1ccccc1)c1ccc2nc(-c3ccco3)c(-c3ccco3)nc2c1	40.6	/	/
CCC[C@@H](CN1CCC[C@H]1CN1C(N)=NC[C@H]1CC(C)C)N1C[C@@H]([C@H](C)CC)N(CCc2ccc(Cl)c(Cl)c2)C1=N	64.0	/	/
O=C(c1ccco1)[C@@H]1[C@@H]2C(=O)N(c3ccccc3)C(=O)[C@@H]2C2c3ccccc3C=CN21 (stereo not given in full)	85.6	/	/
COCCN1C(=S)N[C@@H](c2cccc(F)c2)C(C(=O)OC)=C1C	57.4	/	/
Fc1ccc(N2CCN(c3nc(CN4CCOCC4)nc4scc(-c5ccccc5)c34)CC2)cc1	41.4	/	/
CSc1ccc2c(c1)N(CCC1CCCCN1C)c1ccccc1S2 (stereo not given)	54.7	/	/
